ChEMBL document CHEMBL1126582, “Symmetry-based inhibitors of HIV protease. Structure-activity studies of acylated 2,4-diamino-1,5-diphenyl-3-hydroxypentane and 2,5-diamino-1,6-diphenylhexane-3,4-diol” (J Med Chem, 1993)
pEC50, pIC50: −log10 of the molar value. Converted amounts (≈) assume the structure as drawn.

What was measured:
[1] = % bioavailability in rat after oral dose (10 mg/kg) 0 - 6 h.; type: ADME, organism-based; details: in vivo
Procedure, shortened: (§1)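 Rats in groups of eight: four dosed 5 mg/kg intravenously, four 10 mg/kg orally. Dosing solutions were 5 mg/mL in 20% ethanol/5% glucose in water with 2 molar equiv HCl (1 equiv HCl or 2 equiv methanesulfonic acid for some). Terminal t1/2 from the IV arm (n = 4). Cmax was the peak plasma level after oral dosing (n = 4). Bioavailability was AUCoral/2 × AUCiv over 0-6 h.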

[2] = Estimated solubility (buffer pH 7.4); type: ADME; details: read-out: S
Procedure, shortened: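 Solubility was estimated in pH 7.4 phosphate buffer.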

[3] = Cmax in rat plasma after oral dose (10 mg/kg); type: ADME, organism-based; design: dose 10 mg/kg, route oral; procedure, shortened: as §1
[4] = target: Human immunodeficiency virus type 1 protease (Human immunodeficiency virus 1, UniProt Q72874); assay: Inhibition of purified recombinant HIV-1 protease in a fluorogenic assay
Procedure, shortened: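 Purified recombinant HIV-1 protease, with cleavage of the fluorogenic substrate DABCYL-[…]-Pro-Ile-Val-Gln-EDANS as read-out. Value is the inhibitor concentration giving 50% inhibition of protease activity.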

[5] = t1/2 in rats after IV dose (5 mg/kg); type: ADME, organism-based; details: rat, in vivo; procedure, shortened: as §1
[6] = In vitro for cytotoxicity in MT-4 lymphocytes in the absence of HIV infection; type: cell-based, MT4; details: human
Procedure, shortened: (§2)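 Uninfected MT-4 lymphocytes were cultured with compound. CC50 is the concentration at which 50% of cells remain viable.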

MT4 [7] = assay: Compound was tested in vitro for inhibition of cytopathic effect of HIV-1 3B in MT-4 lymphocytes; No effect; type: functional, cell-based, Homo sapiens
Procedure, shortened: (§3)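 MT-4 lymphocytes were infected with HIV-1 3B at an MOI of either 0.001 or 0.032 tissue culture infective dose per cell. EC50 is the concentration preventing 50% of viral cytopathic effect, from a single triplicate assay. No effect means no activity up to 100 μM or up to the cytotoxic concentration.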

[8] = test system: Human immunodeficiency virus 1; assay: In vitro for inhibition of cytopathic effect of HIV-1 3B in MT-4 lymphocytes.; type: functional, organism-based; procedure, shortened: as §3
[9] = Cmax in plasma after oral dose (10 mg/kg); type: ADME, organism-based; design: dose 10 mg/kg, route oral; procedure, shortened: as §1
MT4 [10] = assay: In vitro for cytotoxicity in MT-4 lymphocytes in the absence of HIV infection.; type: functional; details: Homo sapiens; procedure, shortened: as §2
[11] = test system: Human immunodeficiency virus 1; assay: Compound was tested in vitro for inhibition of cytopathic effect of HIV-1 3B in MT-4 lymphocytes; type: functional, organism-based; procedure, shortened: as §3

| Structure (SMILES) | bioavailability [1] | solubility [2] | Cmax [3] | pIC50 [4] | half-life [5] | CC50 [6] | EC50 (MT4 [7]) | pEC50 [8] | Cmax [9] | CC50 (MT4 [10]) | pEC50 [11] |
| --- | --- | --- | --- | --- | --- | --- | --- | --- | --- | --- | --- |
| CC(C)[C@H](NC(=O)N1CCN(C)CC1)C(=O)N[C@@H](Cc1ccccc1)[C@@H](O)[C@H](Cc1ccccc1)NC(=O)[C@H](NC(=O)OCc1ccccc1)C(C)C | 13% | 141 µg/mL (≈ 193 µM) | 250 nM | 7.55 | 1.1 h | 55 µM | Not Active | – | – | – | – |
| CC(C)[C@H](NS(=O)(=O)N(C)Cc1ccccn1)C(=O)N[C@@H](Cc1ccccc1)[C@H](O)[C@H](O)[C@H](Cc1ccccc1)NC(=O)[C@H](NS(=O)(=O)N(C)Cc1ccccn1)C(C)C | 11% | 40 µg/mL (≈ 46.1 µM) | 1160 nM | 7.42 | 1.5 h | 65 µM | – | 4.37 | – | – | – |
| CC(C)[C@H](NC(=O)OCc1cccnc1)C(=O)N[C@@H](Cc1ccccc1)C(O)[C@H](Cc1ccccc1)NC(=O)[C@H](NC(=O)OCc1cccnc1)C(C)C (some centres undefined) | 2.1% | 18 µg/mL (≈ 24.4 µM) | – | 8.17 | 0.31 h | – | – | 5.20 | 220 nM | 62 µM | – |
| CC(C)[C@H](NC(=O)N(C)Cc1ccccn1)C(=O)N[C@@H](Cc1ccccc1)C(O)[C@H](Cc1ccccc1)NC(=O)[C@H](NC(=O)N(C)Cc1ccccn1)C(C)C (some centres undefined) | 11% | 167 µg/mL (≈ 218 µM) | – | 7.37 | 0.45 h | – | – | 4.60 | 1500 nM | > 100 µM | – |
| CC(C)[C@H](NC(=O)OCc1ccncc1)C(=O)N[C@@H](Cc1ccccc1)C(O)[C@H](Cc1ccccc1)NC(=O)[C@H](NC(=O)OCc1ccncc1)C(C)C (some centres undefined) | 0.9% | 7.8 µg/mL (≈ 10.6 µM) | 200 nM | 7.59 | 0.57 h | > 100 µM | – | – | – | – | 5.00 |
| CC(C)[C@H](NC(=O)N(C)Cc1cccnc1)C(=O)N[C@@H](Cc1ccccc1)[C@H](O)[C@H](O)[C@H](Cc1ccccc1)NC(=O)[C@H](NC(=O)N(C)Cc1cccnc1)C(C)C | 17% | 91 µg/mL (≈ 114 µM) | – | > 9.00 | 1.3 h | – | – | 5.85 | 520 nM | > 100 µM | – |
| CC(C)[C@H](NS(=O)(=O)N(C)Cc1ccccn1)C(=O)N[C@@H](Cc1ccccc1)C(O)[C@H](Cc1ccccc1)NC(=O)[C@H](NS(=O)(=O)N(C)Cc1ccccn1)C(C)C (some centres undefined) | 21% | 11 µg/mL (≈ 13.1 µM) | 2100 nM | 5.89 | 1.4 h | 32 µM | Not Active | – | – | – | – |
| CC(C)[C@H](NC(=O)OCc1ccccn1)C(=O)N[C@@H](Cc1ccccc1)C(O)[C@H](Cc1ccccc1)NC(=O)[C@H](NC(=O)OCc1ccccn1)C(C)C (some centres undefined) | 19% | 51 µg/mL (≈ 69 µM) | – | 8.32 | 1.9 h | – | – | 5.35 | 1600 nM | 57 µM | – |
| CC(C)[C@H](NC(=O)OCC1CCCN(C)C1)C(=O)N[C@@H](Cc1ccccc1)[C@@H](O)[C@H](Cc1ccccc1)NC(=O)[C@H](NC(=O)OCc1ccccc1)C(C)C (some centres undefined) | – | 31 µg/mL (≈ 40.9 µM) | – | 7.89 | – | 17 µM | Not Active | – | – | – | – |
| CC(C)[C@H](NS(=O)(=O)N(C)Cc1ccccn1)C(=O)N[C@@H](Cc1ccccc1)[C@@H](O)[C@@H](O)[C@H](Cc1ccccc1)NC(=O)[C@H](NS(=O)(=O)N(C)Cc1ccccn1)C(C)C | – | 23 µg/mL (≈ 26.5 µM) | – | 6.62 | – | 52 µM | Not Active | – | – | – | – |
